In ChEMBL document CHEMBL4011636, “Utilization of an Active Site Mutant Receptor for the Identification of Potent and Selective Atypical 5-HT2C Receptor Agonists” (J Med Chem, 2017):

Experiments:
[1] = molecular target: 5-hydroxytryptamine receptor 2B (Homo sapiens, UniProt P41595); assay: Agonist activity at recombinant human 5-HT2B receptor expressed in HEK293E cells assessed as induction of intracellular Ca2+ levels after 90 secs by Fluo-4-dye based FLIPR assay; assay type: cell-based, HEK293
Chain of 5-hydroxytryptamine receptor 2B (P41595 whole entry, canonical isoform): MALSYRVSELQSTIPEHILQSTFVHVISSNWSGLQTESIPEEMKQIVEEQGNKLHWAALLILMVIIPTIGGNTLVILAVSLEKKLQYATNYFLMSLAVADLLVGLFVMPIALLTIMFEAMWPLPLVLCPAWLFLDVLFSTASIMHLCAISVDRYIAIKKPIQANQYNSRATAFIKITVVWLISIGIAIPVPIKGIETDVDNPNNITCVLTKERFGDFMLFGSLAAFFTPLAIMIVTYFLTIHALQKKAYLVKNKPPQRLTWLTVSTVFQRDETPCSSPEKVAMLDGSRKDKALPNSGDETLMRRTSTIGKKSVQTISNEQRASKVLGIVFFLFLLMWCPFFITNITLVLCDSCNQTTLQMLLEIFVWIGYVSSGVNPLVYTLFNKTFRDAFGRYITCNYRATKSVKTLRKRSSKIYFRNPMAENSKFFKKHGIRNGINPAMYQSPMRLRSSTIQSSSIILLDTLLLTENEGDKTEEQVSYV
How it was run: (§1)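 HEK293E cells stably expressing human receptor (VNV isoform for 5-HT2C; ~400−795 fmol/mg protein), grown in DMEM with 10% dialyzed FBS and G418. Cells plated at 20 000/well in serum-free DMEM overnight at 37 °C, then loaded 1 h at room temperature with 5 μM Fluo-4 in HBSS/25 mM HEPES. Eleven compound concentrations added on FLIPR, Ca2+ signal read for 90 s. EC50 from a four-parameter logistic fit, at least triplicate.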

[2] = molecular target: 5-hydroxytryptamine receptor 2A (Homo sapiens, UniProt P28223); assay: Agonist activity at recombinant human 5-HT2A receptor expressed in HEK293E cells assessed as induction of intracellular Ca2+ levels after 90 secs by Fluo-4-dye based FLIPR assay; assay type: cell-based, HEK293; how it was run: as §1
Chain of 5-hydroxytryptamine receptor 2A (P28223 whole entry): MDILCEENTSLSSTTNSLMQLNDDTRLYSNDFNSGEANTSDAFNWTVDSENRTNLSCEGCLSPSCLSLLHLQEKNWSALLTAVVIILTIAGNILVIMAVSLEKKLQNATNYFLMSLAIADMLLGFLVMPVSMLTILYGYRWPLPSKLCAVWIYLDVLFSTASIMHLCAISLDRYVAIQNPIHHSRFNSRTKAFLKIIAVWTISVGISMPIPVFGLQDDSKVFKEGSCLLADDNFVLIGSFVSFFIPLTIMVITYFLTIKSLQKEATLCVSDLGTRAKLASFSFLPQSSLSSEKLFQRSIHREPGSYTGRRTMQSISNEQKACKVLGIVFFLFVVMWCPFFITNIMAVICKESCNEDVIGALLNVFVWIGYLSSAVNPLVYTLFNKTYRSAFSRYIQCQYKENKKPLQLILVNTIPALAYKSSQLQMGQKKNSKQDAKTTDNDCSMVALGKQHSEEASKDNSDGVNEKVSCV

[3] = molecular target: T1, 5-hydroxytryptamine receptor 2C (Homo sapiens) (UniProt P28335); assay: Intrinsic activity at recombinant human 5-HT2C receptor expressed in HEK293E cells assessed as induction of intracellular Ca2+ levels after 90 secs by Fluo-4-dye based FLIPR assay relative to serotonin; assay type: functional, cell-based; settings: HEK293
T1 sequence (whole entry): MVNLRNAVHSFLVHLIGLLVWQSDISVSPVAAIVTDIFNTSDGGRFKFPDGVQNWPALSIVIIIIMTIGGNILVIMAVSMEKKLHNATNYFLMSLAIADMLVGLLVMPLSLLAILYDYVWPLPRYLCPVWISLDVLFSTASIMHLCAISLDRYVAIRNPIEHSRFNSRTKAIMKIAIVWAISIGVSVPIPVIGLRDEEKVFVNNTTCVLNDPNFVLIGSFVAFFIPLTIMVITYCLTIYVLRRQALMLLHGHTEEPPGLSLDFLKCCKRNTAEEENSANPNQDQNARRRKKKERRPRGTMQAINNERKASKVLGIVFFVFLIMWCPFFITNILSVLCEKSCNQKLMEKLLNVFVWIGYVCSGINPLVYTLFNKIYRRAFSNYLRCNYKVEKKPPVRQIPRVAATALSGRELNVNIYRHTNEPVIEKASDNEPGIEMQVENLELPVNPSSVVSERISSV
How it was run: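 FLIPR Fluo-4 Ca2+ assay in HEK293E cells stably expressing the human receptor (VNV isoform for 5-HT2C), eleven-point concentration series, 90 s read. Response normalized to 3 μM serotonin on the same plate (defined as IA = 1). Intrinsic activity taken from a four-parameter logistic fit.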

[4] = molecular target: T2, 5-hydroxytryptamine receptor 2C (Homo sapiens, UniProt P28335); assay: Agonist activity at recombinant human 5-HT2C receptor expressed in HEK293E cells assessed as induction of intracellular Ca2+ levels after 90 secs by Fluo-4-dye based FLIPR assay; assay type: functional, cell-based, HEK293; how it was run: as §1
T2 sequence (P28335 whole entry): T1 sequence (whole entry)

EC50 [1] [µM] | EC50 [2] [µM] | Intrinsic activity [3] | EC50 [4] [µM] | SMILES
> 10 | > 10 | 0.7 | 0.679 to 0.84 | O=C(c1csc(-c2cccc(Cl)c2Cl)n1)N1CCC(O)CC1
> 5 | > 5 | 0.7 | 1.6 | CCn1nc(-c2cccc3cnccc23)cc1-c1cccnn1
> 10 | > 10 | 0.2 | 3.85 to 4.39 | CCn1nc(-c2cccc3ccccc23)cc1-c1cncn1C
> 10 | > 10 | 0.3 | 3.46 to 5 | CCn1nc(-c2cccc3ccccc23)cc1-c1ccnn1C
> 10 | > 10 | 0.7 | 0.501 to 0.705 | Cc1cccc(-c2nc(C(=O)N3CCOCC3)cs2)c1C
> 10 | > 10 | 0.8 | 0.018 to 0.038 | O=C(c1nc(-c2cccc(Cl)c2Cl)cs1)N1CCOCC1
> 10 | > 10 | 0.4 | 1.04 | Cc1nc(-c2cccc3ccccc23)sc1C(=O)N1CCNCC1
> 10 | > 10 | 0.7 | 1.8 to 3.53 | Cn1cc(-c2cccc3ccccc23)nc1C(=O)N1CCC(CO)CC1
> 10 | > 10 | 0.8 | 0.291 to 0.518 | CCn1nc(-c2nccc3ccccc23)cc1-c1cccnn1
> 10 | > 10 | 0.8 | 0.129 to 0.315 | O=C(c1csc(-c2cccc(Cl)c2Cl)n1)N1CC2CC1CO2 (stereo unspecified)
> 10 | > 10 | 1 | 0.013 to 0.019 | Cc1nc(-c2cccc3ccccc23)sc1C(=O)N(C)Cc1ccn(C)n1
> 10 | > 10 | 0.3 | 1.27 to 2.4 | O=C(c1csc(-c2cccc(Cl)c2F)n1)N1CCOCC1
> 10 | > 10 | 0.3 | 4.53 to 4.73 | CCn1nc(-c2cccc3ncccc23)cc1-c1cccnn1
> 10 | > 10 | 0.1 | 4.6 | O=C(c1csc(-c2ccccc2Cl)n1)N1CCOCC1
> 10 | > 10 | 0.3 | 4.1 to 10 | O=C(c1nnn(-c2cccc3ccccc23)n1)N1CCC(CO)CC1
> 10 | > 10 | 0.6 | 0.315 to 0.396 | CCn1nc(-c2ccnc3ccccc23)cc1-c1cccnn1
> 5 | > 10 | 1.1 | 0.007 | CCn1nc(-c2cccc3ccncc23)cc1-c1ccc(N)nn1
> 10 | > 10 | 0.6 | 0.729 to 1.62 | O=C(c1nc(-c2cccc3ccccc23)cs1)N1CCOCC1
> 5 | > 5 | 0.8 | 0.576 to 0.613 | CCn1nc(-c2cccc3ccccc23)cc1-c1ccccn1
> 10 | > 10 | 0.6 | 1.52 to 2.27 | O=C(c1cnc(-c2cccc3ccccc23)s1)N1CCOCC1

SMILES | EC50 [1] [µM] | EC50 [2] [µM] | Intrinsic activity [3] | EC50 [4] [µM]
O=C(c1cnc(-c2cccc(Cl)c2Cl)s1)N1CCOCC1 | > 10 | > 10 | – | > 10
Cc1nc(-c2cccc(Cl)c2Cl)sc1C(=O)N1CCOCC1 | > 10 | > 10 | – | > 10
O=C(c1csc(-c2cccnc2)n1)N1CCOCC1 | > 10 | > 10 | – | > 10
O=C(c1csc(-c2cccc(F)c2Cl)n1)N1CCOCC1 | > 10 | > 10 | – | > 10
COCCNC(=O)c1sc(-c2cccc3ccccc23)nc1C | > 10 | > 10 | – | > 10
Cc1nc(-c2cccc3ccccc23)sc1C(N)=O | > 10 | > 10 | – | > 10
O=C(c1csc(-c2ccc(Cl)cc2Cl)n1)N1CCOCC1 | > 10 | > 10 | – | > 10
